PRMT1 FP inh – inhibitors of human PRMT1; Q99873; recombinant PRMT1, activity-based probe fluorescence polarization; inhibition, % at 2.79 µM; 1.3% of 370,000 active; AID 652257;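 active means inhibition above about 21% made by adding two undisclosed values, limit read from the data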
TCR CD3 inh – inhibitors of human TCR-CD3 interaction; 0.37% of 360,000 active; AID 651800; inhibition, % at 9.4 µM; TAMRA-labeled TCR probe fluorescence, biochemical;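 further: recombinant mutant TCR 2C K166C tagged with TAMRA read by polarization; 0% = receptor in buffer alone and 100% = receptor with positive control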
SIAE inh – inhibitors of human sialic acid acetylesterase SIAE. SIAE FP-Rh probe binding, fluorescence polarization. inhibition, % at 9.66 µM. Q9HAT2. 0.69% of 370,000 active;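 active means inhibition above a cutoff: mean of compounds within the control limits plus 3 SD of those, cut at about 17% in these data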;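 further: 0% = plate median of compound wells and 100% = probe without SIAE protein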
HTRA1 inh – HTRA1 (human) protease inhibition | Q92743 | recombinant HTRA1, FP-rhodamine activity-based probe, fluorescence polarization | inhibition, % at 5.96 µM | 0.5% of 340,000 active | AID 504803; in the data active means inhibition above about 36%;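 further: 0% = enzyme with DMSO and 100% = wells lacking enzyme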
ABHD4 inh – ABHD4 (mouse) inhibition, primary FP screen. Q8VD66. purified mABHD4, FP-Rh probe fluorescence polarization. inhibition, % at 8.92 µM. 0.54% of 370,000 active. AID 720543;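 active means inhibition exceeding the mean over every tested compound plus 3 SD, cut at about 30% in these data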;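 further: 0% = plate median of compound wells and 100% = S159A mutant with DMSO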
Target sequence (Q8VD66 whole entry, looked up): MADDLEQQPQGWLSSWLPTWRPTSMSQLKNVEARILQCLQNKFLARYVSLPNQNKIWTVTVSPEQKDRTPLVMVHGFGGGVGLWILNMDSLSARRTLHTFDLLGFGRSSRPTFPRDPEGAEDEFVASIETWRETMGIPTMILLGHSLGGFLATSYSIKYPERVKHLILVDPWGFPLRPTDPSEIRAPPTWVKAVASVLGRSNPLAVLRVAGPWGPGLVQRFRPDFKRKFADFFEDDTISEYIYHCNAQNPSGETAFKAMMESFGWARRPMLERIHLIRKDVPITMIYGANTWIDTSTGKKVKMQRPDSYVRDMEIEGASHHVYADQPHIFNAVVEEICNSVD
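assay system = mABHD4 protein | compound dosing = single nominal dose of 8.92 µM, 0.89% DMSO final | read-out basis = percent inhibition of probe binding, normalized to plate controls | schedule = Enzyme–compound pre-incubation 45 min, then probe 60 min, both 25 °C | detection = fluorescence polarization, excitation 525 nm, emission 598 nm, BODIPY TMR filters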
BSA probe FL – interferes with TAMRA-BSA probe, flagging TCR-CD3 hits; shares compounds with TCR CD3 inh; TAMRA-labeled BSA probe fluorescence counterscreen; inhibition, % at 9.4 µM; 10% of 1,200 active; AID 652035; in the data active means inhibition above about 23%;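 further: 0% = buffer low control and 100% = reference high control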
TCR-CD3 conf – confirmation of human TCR-CD3 interaction inhibitors | shares compounds with TCR CD3 inh | TAMRA-labeled TCR probe fluorescence binding assay | inhibition, % at 9.4 µM | 48% of 1,200 active | AID 652036
Active calls of the source: *; . = no result given; + = active, no number. Most compounds without a hit are left out; they make up all but 2.5% or so of the library. Unless noted, no stated cut-off is given here; in the data, active means inhibition above about 19%; inactive means the rest.

SMILES	PRMT1 FP inh	TCR CD3 inh	SIAE inh	HTRA1 inh	ABHD4 inh	BSA probe FL	TCR-CD3 conf
Cc1cc(NS(=O)(=O)c2ccc(NC(=S)NC(=O)c3cccnc3)cc2)no1	4.4	46.2*	-1.6	7.8	-6.7	1.6	1.9
CS/C(N)=N/N=C/c1cc(C)ccc1O	-2.8	1.5	4.3	-0.5	1.5	.	.
Cc1oc(-c2cccc(Cl)c2)nc1CS(=O)(=O)CC(=O)NCCN1CCCC1	8.2	21.2*	-4.3	-7.0	4.7	5.3	7.7
CS/C(N)=N/N=C/c1cc(Br)cc(Br)c1O	-3.5	35.4*	-1.9	20.2	-2.6	13.8	35.7*
CCN1CCN(C(=O)C2CCN(S(=O)(=O)c3ccc(Br)cc3)CC2)CC1	1.8	19.4*	-11.1	-1.9	-4.3	3.0	-2.9
O=S(=O)(c1ccc2nc(-c3ccccc3)[nH]c2c1)N1CCN(c2cccc(Cl)c2)CC1	1.2	68.5*	-8.4	-2.4	-4.0	27.1*	45.5*
C/C(=N\NC(=O)c1cc(C2CC2)nc2ccccc12)c1ccc(O)cc1O	-1.8	21.6*	8.1	15.3	7.9	-12.5	24.4*
Cc1ccc(-c2csc(NC(=O)c3ccc(Br)cc3)c2C(=O)O)cc1	1.8	-12.0	3.4	-9.3	-8.4	.	.
CCOC(=O)c1sc(NC(=O)C(CC)OC(=O)c2ccco2)nc1C (stereo not given)	-1.5	19.4*	-12.1	-4.8	-4.6	-1.3	-0.9
N#Cc1c(-c2ccccc2)c(-c2ccccc2)nn(CC(=O)NNC(=O)Nc2ccc(Cl)c(Cl)c2)c1=O	-2.9	29.9*	-181.3	-92.0	-137.2	20.0	45.0*
O=C(COc1ccc(Br)cc1)NCCCNC(=O)c1ccncc1	0.4	5.5	1.9	7.0	4.0	.	.
COC(=O)N/N=C/c1cn(CCOc2cccc(OC)c2)c2ccccc12	-0.8	-1.4	0.5	6.0	3.3	.	.
CSc1ccc(CNCCCN(C)C)cc1	1.1	1.2	-5.7	4.3	1.9	.	.
FC(F)(F)c1ccccc1Cn1ccc2ccc(-c3ccc4ccn(Cc5ccccc5C(F)(F)F)c4c3)cc21	-2.1	.	1.8	.	-6.5	.	.
COc1ccc(C(=O)NNC(=S)NC(=O)c2cccs2)cc1	-6.2	23.3*	3.5	2.2	-5.2	3.3	29.6*
COc1ccccc1OC(=O)c1ccc2nsnc2c1	3.3	20.6*	-0.3	-6.4	-2.2	6.1	4.5
O=C(NNC(=O)c1ccccc1O)c1ccc(Cl)c(S(=O)(=O)N2CCCCC2)c1	0.8	27.0*	8.1	35.3	13.1	-10.0	19.8*
O=C(O)c1ccc(-c2cccc([N+](=O)[O-])c2)o1	2.1	-2.5	-3.2	-4.0	3.2	.	.
O=C(NN=C1CCCC1)c1ccccc1O	-2.2	22.5*	8.1	13.2	6.7	-14.8	15.3
Cc1cc(C)cc(NC(=O)NC2CCN(S(=O)(=O)c3ccc(F)cc3)CC2)c1	1.9	.	4.0	.	1.1	.	.
O=C(CC(Nc1cccc(Cl)c1Cl)C(=O)OCC(=O)c1cccs1)c1ccccc1 (stereo not given)	17.4	5.3	-10.5	-33.1	-4.8	.	.
O=C(NCC(O)c1ccc([N+](=O)[O-])cc1)C1=COCCO1 (stereo not given)	1.0	+	1.7	0.6	0.0	0.3	1.4
CCNc1nc(NC(C)C)nc(N(C#N)CC(=O)OC)n1	1.5	22.0*	4.9	3.0	-8.4	4.2	3.7
O=C(OCc1cn(Cc2ccccc2)nn1)N1CCCC1	-4.0	.	-1.1	.	2.1	.	.
Cc1ccc(OCCC(=O)Nc2cc(S(=O)(=O)N3CCOCC3)ccc2N2CCCC2)cc1	1.9	-4.7	9.1	7.2	-3.1	.	.
COC(=O)[C@]12C[C@H](CC(=O)NCC3CCCCC3)C(=O)N(Cc3ccccc3)C1=C[C@H](C1CCCC1)O[C@@H]2C	-7.6	5.6	1.5	.	-3.8	.	.
Cc1ccc(O)c(-c2cc(C(=O)Nc3ccc(S(=O)(=O)Nc4nccc(C)n4)cc3)[nH]n2)c1	-0.2	59.6*	-26.5	-34.7	-31.1	-7.6	31.8*

Compound activity from PubChem BioAssay.
